Each block holds one molecule with its values, some of them ahead of it. Calls of active or inactive are those of the source. The rule behind the calls is not given here.
Key:
Details in all cases: Pichia kudriavzevii
[1] = target: ATP binding cassette transporter Abc1p (Issatchenkia orientalis) (UniProt Q09GQ4); assay: Inhibition of Candida krusei ABC1 expressed in Saccharomyces cerevisiae isolate ADdelta at 4 nM
[2] = target: ATP binding cassette transporter Abc1p (Issatchenkia orientalis) (UniProt Q09GQ4); assay: Inhibition of Candida krusei ABC1 expressed in Saccharomyces cerevisiae isolate ADdelta at 20 nM
[3] = target: ATP binding cassette transporter Abc1p (Issatchenkia orientalis) (UniProt Q09GQ4); assay: Inhibition of Candida krusei ABC1 expressed in Saccharomyces cerevisiae isolate ADdelta at 16 nM
How it was run: (§1)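 Agarose disk-diffusion test of S. cerevisiae AD overexpressing C. krusei Abc1p, with the parent AD strain as comparison. Cells were pregrown from YPD overnight into CSM to mid-log at 30°C. They were seeded at OD600 0.008 in CSM with 0.6% agarose, overlaid on CSM agar (pH 7.0). Paper disks carrying set nmol amounts of xenobiotic were applied, and plates were incubated at 30°C for 48 h before reading growth inhibition zones.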

[4] = target: ATP binding cassette transporter Abc1p (Issatchenkia orientalis) (UniProt Q09GQ4); assay: Inhibition of Candida krusei ABC1 expressed in Saccharomyces cerevisiae isolate ADdelta at 12 nM; how it was run: as §1
[5] = target: ATP binding cassette transporter Abc1p (Issatchenkia orientalis) (UniProt Q09GQ4); assay: Inhibition of Candida krusei ABC1 expressed in Saccharomyces cerevisiae isolate ADdelta at 0.24 nM
[6] = target: ATP binding cassette transporter Abc1p (Issatchenkia orientalis) (UniProt Q09GQ4); assay: Inhibition of Candida krusei ABC1 expressed in Saccharomyces cerevisiae isolate ADdelta at 620 nM; how it was run: as §1

Structure (SMILES): O=[N+]([O-])c1cc[n+]([O-])c2ccccc12
Activity [1]: inactive

Structure (SMILES): C=C1[C@@H](C)[C@H]2[C@H](Cc3ccccc3)NC(=O)[C@]23[C@H](OC(C)=O)/C=C/[C@@](C)(O)C(=O)[C@@H](C)C/C=C/[C@H]3[C@@H]1O
Activity [2]: Active

Structure (SMILES): C/C1=C/C(=O)O[C@@H]2C[C@@H](CC[C@H](C)/C=C\C=C\CC1)O[C@@](O)([C@@H]1CSC(=O)N1)C2
Activity [5]: Active

Other lines, results leading:

Activity [3]: Active
Structure (SMILES): CC/N=c1\cc2oc3cc(NCC)c(C)cc3c(-c3ccccc3C(=O)OCC)c-2cc1C

Activity [4]: Active
Structure (SMILES): CC[C@@]1([C@@H]2O[C@@H]([C@H]3O[C@@](O)(CO)[C@H](C)C[C@@H]3C)C[C@@H]2C)CC[C@H]([C@]2(C)CC[C@]3(C[C@H](O)[C@@H](C)[C@@H]([C@@H](C)[C@@H](OC)[C@H](C)C(=O)O)O3)O2)O1

Activity [6]: inactive
Structure (SMILES): CN1CCN(CCCN2c3ccccc3Sc3ccc(C(F)(F)F)cc32)CC1

Reference: ChEMBL document CHEMBL1649122, “Abc1p is a multidrug efflux transporter that tips the balance in favor of innate azole resistance in Candida krusei” (2009)
